Reference: ChEMBL document CHEMBL3822395, “2-Aryl-3-(2-morpholinoethyl)thiazolidin-4-ones: Synthesis, anti-inflammatory in vivo, cytotoxicity in vitro and molecular docking studies” (Eur J Med Chem, 2016)
The source made the active and inactive calls. The rule behind the calls is not given here.

Key:
Mus musculus [1] = experiment: Antiinflammatory activity in BALB/c mouse assessed as inhibition of croton oil-induced ear edema at 33 mg/kg administered topically on ear measured at 6 hrs; assay type: functional; conditions: topical
Outline: (§1)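 Male BALB/c mice (25-35 g, mean 30 g), 3 per group. Ear edema induced with croton oil 2 μg/ear in acetone. Compounds were dosed at 33, 100, 166 and 333 mg/Kg, with indomethacin 33 mg/Kg as positive control. At 6 h a 6 mm ear punch was weighed and compared with untreated ears (edema index). Inhibition % = 100 × (1 − Vt/Vc) versus the control group.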

Mus musculus [2] = experiment: Antiinflammatory activity in BALB/c mouse ear assessed as inhibition of croton oil-induced ear swelling up to 333 mg/kg administered topically on ear measured at 6 hrs relative to control; assay type: functional, organism-based
Outline: (§2)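 Male BALB/c mice, 3 per group, dosed at 33–333 mg/Kg. Ears were checked at 6 h for heat, redness and swelling against a croton oil-induced control (2 μg/ear in acetone).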

Mus musculus [3] = experiment: Antiinflammatory activity in BALB/c mouse ear assessed as inhibition of croton oil-induced ear redness up to 333 mg/kg administered topically on ear measured at 6 hrs relative to control; assay type: functional, organism-based; outline: as §2
Mus musculus [4] = experiment: Antiinflammatory activity in BALB/c mouse ear assessed as inhibition of croton oil-induced heat in ear up to 333 mg/kg administered topically on ear measured at 6 hrs relative to control; assay type: functional, organism-based; outline: as §2
Mus musculus [5] = experiment: Antiinflammatory activity in BALB/c mouse assessed as inhibition of croton oil-induced ear edema at 166 mg/kg administered topically on ear measured at 6 hrs; assay type: functional; conditions: topical; outline: as §1
[6] = Cytotoxicity against African green monkey Vero cells assessed as cell viability at 62.5 ug/ml by MTT assay; assay type: cell-based; conditions: chlorocebus sabaeus, read-out: Activity
Outline: (§3)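 Vero cells were seeded at 2×10^6 cells mL⁻¹ in E-MEM with 10% FBS and antibiotics, then left to attach for 24 h and 48 h before treatment. Dilutions were 62.5–1000 µg/mL in E-MEM. After a PBS wash, cells got MTT 1 mg/mL for 4 h at 37 °C in the dark. Formazan was dissolved in DMSO and read at 540 nm. Viability % = AT/AC × 100. Three independent experiments.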

[7] = Cytotoxicity against African green monkey Vero cells assessed as cell viability at 125 ug/ml by MTT assay; assay type: cell-based; conditions: chlorocebus sabaeus, read-out: Activity; outline: as §3
[8] = Cytotoxicity against African green monkey Vero cells assessed as cell viability at 250 ug/ml by MTT assay; assay type: cell-based; conditions: chlorocebus sabaeus, read-out: Activity; outline: as §3
[9] = Cytotoxicity against African green monkey Vero cells assessed as cell viability at 500 ug/ml by MTT assay; assay type: cell-based; conditions: chlorocebus sabaeus, read-out: Activity; outline: as §3
[10] = Cytotoxicity against African green monkey Vero cells assessed as cell viability at 1000 ug/ml by MTT assay; assay type: cell-based; conditions: chlorocebus sabaeus, read-out: Activity; outline: as §3

| Structure (SMILES) | inhibition in vivo at 33 mg/kg (Mus musculus [1]) | inhibition (Mus musculus [2]) | inhibition (Mus musculus [3]) | inhibition (Mus musculus [4]) | inhibition in vivo at 166 mg/kg (Mus musculus [5]) | viability at 62.5 ug/ml [6] | viability at 125 ug/ml [7] | viability at 250 ug/ml [8] | viability at 500 ug/ml [9] | viability at 1000 ug/ml [10] |
| --- | --- | --- | --- | --- | --- | --- | --- | --- | --- | --- |
| COc1ccc2c(c1)c(CC(=O)O)c(C)n2C(=O)c1ccc(Cl)cc1 [INDOMETHACIN] | 58% | – | – | – | – | – | – | – | – | – |
| O=C1CSC(c2ccc(F)cc2)N1CCN1CCOCC1 (centres undefined) | – | Active | Active | Active | 39% | 100% | 100% | 100% | 91% | 89% |
| Cc1ccc(C2SCC(=O)N2CCN2CCOCC2)cc1 (centres undefined) | – | Active | Active | Active | 42% | 87% | 87% | 80% | 76% | 73% |
| O=C1CSC(c2ccccc2[N+](=O)[O-])N1CCN1CCOCC1 (centres undefined) | – | Active | Active | Active | 50% | 98% | 98% | 98% | 91% | 83% |
| O=C1CSC(c2ccc(O)cc2)N1CCN1CCOCC1 (centres undefined) | – | Active | Active | Active | 45% | 83% | 83% | 83% | 79% | 73% |
| O=C1CSC(c2cccc([N+](=O)[O-])c2)N1CCN1CCOCC1 (centres undefined) | – | Active | Active | Active | 48% | 100% | 100% | 100% | 92% | 92% |
| O=C1CSC(c2ccc(Cl)cc2)N1CCN1CCOCC1 (centres undefined) | – | Active | Active | Active | 44% | 87% | 87% | 87% | 76% | 74% |
| COc1ccc(C2SCC(=O)N2CCN2CCOCC2)cc1 (centres undefined) | – | Active | Active | Active | 54% | 100% | 100% | 100% | 90% | 89% |
